Assay results collected from several papers.
Each line is one published result; the experiments were not run side by side.
Target: Alpha-2B adrenergic receptor (ADRA2B, Homo sapiens, UniProt P18089)
Tested at: 10 µM
One construct used (P18089 1-450): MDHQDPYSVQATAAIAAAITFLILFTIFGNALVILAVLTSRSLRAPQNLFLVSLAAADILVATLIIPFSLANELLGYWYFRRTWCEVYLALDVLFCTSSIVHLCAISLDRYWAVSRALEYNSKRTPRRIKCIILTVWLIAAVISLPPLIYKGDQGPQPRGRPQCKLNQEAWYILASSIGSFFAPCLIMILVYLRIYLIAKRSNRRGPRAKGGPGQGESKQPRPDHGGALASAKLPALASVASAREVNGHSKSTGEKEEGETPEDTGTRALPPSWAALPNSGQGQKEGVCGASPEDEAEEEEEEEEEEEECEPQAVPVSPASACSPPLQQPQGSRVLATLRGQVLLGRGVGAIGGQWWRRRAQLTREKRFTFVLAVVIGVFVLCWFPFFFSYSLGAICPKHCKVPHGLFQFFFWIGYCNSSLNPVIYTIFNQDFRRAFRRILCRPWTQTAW

| Compound | effect on | technique | inhibition [%] |
| --- | --- | --- | --- |
| O=C1c2ccccc2C(=O)N1CC#Cc1ccc2c(c1)C=C([N+](=O)[O-])C(C(F)(F)F)O2 (stereo not drawn) | ligand displacement | radioligand | 70 |
| O=C(NNS(=O)(=O)c1ccccc1F)c1cc(F)cc(-c2ccccn2)c1 | cell-free assay | – | -3.78 |
| O=[N+]([O-])C1=Cc2cc(I)ccc2OC1C(F)(F)F (stereo not drawn) | ligand displacement | radioligand | 66 |
| N#Cc1cc(Cn2c(N3CCCC3)nc3ccccc32)ccc1F | ligand displacement | – | 18.7 |
| Oc1cccc(Nc2nc(-c3ccc(F)cc3F)cs2)c1 | cell-free assay | – | -29.7 |
| CN(C)C(=O)Cn1cc(-c2nc(C3(c4ccc(-c5cnc(N)nc5)cc4)CC3)no2)cn1 | cell-free assay | – | -3.57 |
| COc1cc(NC(C)=O)c(Cl)cc1C(=O)Nc1nccs1 | cell-free assay | – | -12.7 |
| CCCNc1nc2ccccc2n1Cc1ccc(Cl)cc1 | ligand displacement | – | 83 |
| CCN(CC)c1ccc(C2Nc3ccc(C(=O)c4ccccc4)cc3NC3=C2C(=O)CC(C)(C)C3)cc1 (stereo not drawn) | ligand displacement | radioligand | -8 |
